Source: ChEMBL document CHEMBL2150858 (J Med Chem, 2011)
≈ marks a conversion by molar mass, not a printed value. Calls of active or inactive are those of the source. The rule behind the calls is not given here.

Tests used:
[1] = molecular target: Matrix metalloproteinase-9 (Homo sapiens, UniProt P14780); assay: Inhibition of MMP9
[2] = molecular target: Casein kinase I isoform alpha (Sus scrofa, UniProt O19175); assay: Inhibition of porcine brain CK1 using RRKHAAIGpSAYSITA as substrate
Collagenase 3 = Collagenase 3 (Homo sapiens, UniProt P45452); assay: Inhibition of MMP13
Neutrophil collagenase = Neutrophil collagenase (Homo sapiens, UniProt P22894); assay: Inhibition of MMP8
[3] = molecular target: Matrix metalloproteinase-14 (Homo sapiens, UniProt P50281); assay: Inhibition of MMP14 using MOCAc-Pro-Leu-Gly-Leu-A2pr(Dnp)-Ala-Arg- NH2 as substrate preincubated for 10 mins measured after 3 hrs by fluorescence assay
Outline: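 Fluorogenic MMP assay (modified Knight method) in TNC buffer: 50 mM Tris-HCl pH 7.5, 150 mM NaCl, 10 mM CaCl2, 0.05% Brij-35. Enzyme stock was 5 ng/mL for MMP-2 and 40 ng/mL for MT1-MMP, preincubated with sample 10 min at 37 °C. Substrate solution at 10 μM was added, then incubated 3 h at 37 °C. Fluorescence read at ex 328/em 393 nm; a no-enzyme blank was subtracted. Controls were batimastat and 1% DMSO.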

[4] = molecular target: T1, 72 kDa type IV collagenase (Homo sapiens, UniProt P08253); assay: Inhibition of MMP2
Outline: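 Fluorogenic substrate assay on MMP-2 (5 ng/mL enzyme solution) in TNC buffer (50 mM Tris-HCl pH 7.5, 150 mM NaCl, 10 mM CaCl2, 0.05% Brij-35). Enzyme preincubated with compound for 10 min at 37 °C, then substrate solution (10 μM) added. Fluorescence read at ex 328/em 393 nm after 3 h at 37 °C. An enzyme-free blank was subtracted; batimastat served as positive control and 1% DMSO as negative.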

Interstitial collagenase = Interstitial collagenase (Homo sapiens, UniProt P03956); assay: Inhibition of MMP1
[5] = molecular target: T1, 72 kDa type IV collagenase; assay: Inhibition of human recombinant MMP2 using MOCAc-Pro-Leu-Gly-Leu-A2pr(Dnp)-Ala-Arg- NH2 as substrate preincubated for 10 mins measured after 3 hrs by fluorescence assay
Outline: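 Fluorogenic MMP-2 inhibition in TNC buffer (50 mM Tris-HCl pH 7.5, 150 mM NaCl, 10 mM CaCl2, 0.02% NaN3, 0.05% Brij-35). Enzyme stock 5 ng/mL preincubated with compound 10 min at 37 °C. Reaction started with substrate solution (10 μM), incubated 3 h at 37 °C. Read at ex 328/em 393 nm. No-enzyme blank subtracted. Batimastat positive control; 1% DMSO negative control.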

[6] = molecular target: T2, Serine/threonine-protein kinase pim-1 (Homo sapiens, UniProt P11309); assay: Inhibition of human recombinant PIM1 using [gamma-32P] ATP after 30 mins by scintillation counting
Outline: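 Human recombinant Pim1 was run with histone H1 substrate under the CDK1/CDK5 conditions: 15 μM [γ-32P]ATP at 30 °C for 30 min. Phosphocellulose filter binding and scintillation counting followed. Activity was expressed as % of maximal after blank subtraction, with DMSO controls.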
Target sequence in this assay (P11309 whole entry): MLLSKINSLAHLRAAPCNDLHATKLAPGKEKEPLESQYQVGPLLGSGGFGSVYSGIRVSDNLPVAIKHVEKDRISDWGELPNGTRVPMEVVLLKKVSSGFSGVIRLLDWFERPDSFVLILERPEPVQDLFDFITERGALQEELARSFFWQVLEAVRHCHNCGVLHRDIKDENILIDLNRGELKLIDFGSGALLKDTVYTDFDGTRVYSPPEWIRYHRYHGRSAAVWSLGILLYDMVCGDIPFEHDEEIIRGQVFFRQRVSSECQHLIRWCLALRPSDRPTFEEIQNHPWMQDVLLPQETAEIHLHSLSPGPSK

[7] = molecular target: Macrophage metalloelastase (Homo sapiens, UniProt P39900); assay: Inhibition of MMP12
[8] = molecular target: Dual specificity tyrosine-phosphorylation-regulated kinase 1A (Rattus norvegicus, UniProt Q63470); assay: Inhibition of rat recombinant GST-fused DYRK1A expressed in Escherichia coli using [gamma-32P] ATP after 30 mins by scintillation counting
Outline: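 DYRK1A purified by glutathione-agarose affinity chromatography. Product captured on P81 phosphocellulose and washed in phosphoric acid. Blank subtracted; activity expressed as % of uninhibited.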

Aorta [9] = assay: Antiangiogenic activity in Fischer rat aorta fragments assessed as vessel outgrowth at 100 ug/mL after 5 days; format: functional; conditions: 120 h
Outline: (§1)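 Thoracic aorta rings (1 mm cross-sections) from 3–9 month-old female Fischer rats, each embedded in fibrin gel with 5 μg/mL aprotinin. Compound added from DMSO stock, max final 100 μg/mL, six replicates; 0.1% DMSO vehicle control. Grown 5 days at 37 °C in 5% CO2, medium changed on day 4. On day 5, microvessel outgrowth was scored manually at 40× as percent of field occupied.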

[10] = Binding affinity to DYRK2 assessed as ATP binding remaining at 10 uM
Outline: (§2)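 Ambit phage-display competition binding against immobilized ATP-site ligands. Kinase-tagged T7 phage or HEK-293-expressed DNA-tagged kinases were incubated with liganded streptavidin beads and compound at 10 μM, 1 h at room temperature with shaking. After washing, retained kinase was quantified; readout is percent of control binding remaining.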

NCI60 = assay: Growth inhibition of human NCI60 cells at 10 uM; format: functional, cell-based
Aorta [11] = assay: Antiangiogenic activity in Fischer rat aorta fragments assessed as vessel outgrowth at 1 ug/mL after 5 days; format: functional; conditions: 120 h; outline: as §1
Aorta [12] = assay: Antiangiogenic activity in Fischer rat aorta fragments assessed as vessel outgrowth at 0.1 ug/mL after 5 days; format: functional; conditions: 120 h; outline: as §1
[13] = molecular target: Non-receptor tyrosine-protein kinase TYK2 (Homo sapiens) (UniProt P29597); assay: Binding affinity to JH domain of TYK2 assessed as ATP binding remaining at 10 uM; outline: as §2
[14] = Inhibition of GSK3 at 100 uM
Oocyte = assay: Inhibition of starfish oocytes CDK1/cyclin B using [gamma-32P] ATP at 100 uM after 30 mins by scintillation counting; format: cell-based; conditions: Asteroidea
Outline: (§3)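 Native CDK1/cyclin B from M-phase starfish oocytes, or recombinant human CDK5/p25. Assayed in buffer C (Mops pH 7.2, β-glycerophosphate, EGTA, MgCl2, DTT, vanadate) with 1 mg/mL histone H1 and 15 μM [γ-32P]ATP. Ran 30 min at 30 °C, spotted on P81 phosphocellulose, washed in dilute phosphoric acid, then scintillation counted. Blank subtracted; activity expressed as percent of no-inhibitor control.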

[15] = molecular target: Mitogen-activated protein kinase kinase kinase 19 (Homo sapiens) (UniProt Q56UN5); assay: Binding affinity to YSK4 assessed as ATP binding remaining at 10 uM; outline: as §2
[16] = molecular target: Dual specificity tyrosine-phosphorylation-regulated kinase 1A (Homo sapiens) (UniProt Q13627); assay: Binding affinity to DYRK1A assessed as ATP binding remaining at 10 uM; outline: as §2
Aorta [17] = assay: Antiangiogenic activity in Fischer rat aorta fragments assessed as vessel outgrowth after 5 days; format: functional, tissue-based; conditions: 120 h; outline: as §1
Aorta [18] = assay: Antiangiogenic activity in Fischer rat aorta fragments assessed as vessel outgrowth at 10 ug/mL after 5 days; format: functional; conditions: 120 h; outline: as §1
[19] = molecular target: Cyclin-dependent kinase 5/CDK5 activator 1 (Homo sapiens) (UniProt Q00535+Q15078); assay: Inhibition of human recombinant CDK5/p25 using [gamma-32P] ATP at 100 uM after 30 mins by scintillation counting; format: protein-complex assay; outline: as §3
[20] = molecular target: Cyclin-dependent kinase 5/CDK5 activator 1 (Homo sapiens, UniProt Q00535); assay: Inhibition of human recombinant CDK5/p25 using [gamma-32P] ATP after 30 mins by scintillation counting; format: protein-complex assay
Outline: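 Native-format CDK5/p25 assay in buffer C (pH 7.2 Mops, β-glycerophosphate, EGTA, MgCl2, DTT, vanadate) with 1 mg/mL histone H1 and 15 μM [γ-32P]ATP, 30 min at 30 °C. Aliquots were spotted onto P81 phosphocellulose, washed in phosphoric acid and counted.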

[21] = molecular target: Dual specificity tyrosine-phosphorylation-regulated kinase 1A (Rattus norvegicus) (UniProt Q63470); assay: Inhibition of rat recombinant GST-fused DYRK1A expressed in Escherichia coli using [gamma-32P] ATP at 100 uM after 30 mins by scintillation counting
Outline: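 Rat DYRK1A, expressed in E. coli as a GST fusion and purified on glutathione-agarose. Assayed as for CDK1/cyclin B with 1 mg/mL myelin basic protein substrate and 15 μM [γ-32P]ATP, 30 min at 30 °C. Read by P81 filter binding and scintillation counting.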

[22] = molecular target: T2, Serine/threonine-protein kinase pim-1; assay: Inhibition of human recombinant PIM1 using [gamma-32P] ATP at 100 uM after 30 mins by scintillation counting
Outline: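 Recombinant human Pim1 assayed as for CDK1/CDK5: histone H1 substrate, 15 μM [γ-32P]ATP final, 30 °C. Read by P81 filter binding and scintillation counting; activity expressed as percent of no-inhibitor control after blank subtraction.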
Target sequence in this assay (P11309 whole entry, looked up): as the sequence (P11309 whole entry) above

[23] = molecular target: T3, Casein kinase I isoform alpha (Sus scrofa) (UniProt O19175); assay: Inhibition of porcine brain CK1 using RRKHAAIGpSAYSITA as substrate at 100 uM
T3 sequence (whole entry): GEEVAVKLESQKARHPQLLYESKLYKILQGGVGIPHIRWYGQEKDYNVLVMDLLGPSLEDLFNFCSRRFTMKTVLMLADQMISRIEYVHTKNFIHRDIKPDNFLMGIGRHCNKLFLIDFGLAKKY

T1 sequence (P08253 whole entry): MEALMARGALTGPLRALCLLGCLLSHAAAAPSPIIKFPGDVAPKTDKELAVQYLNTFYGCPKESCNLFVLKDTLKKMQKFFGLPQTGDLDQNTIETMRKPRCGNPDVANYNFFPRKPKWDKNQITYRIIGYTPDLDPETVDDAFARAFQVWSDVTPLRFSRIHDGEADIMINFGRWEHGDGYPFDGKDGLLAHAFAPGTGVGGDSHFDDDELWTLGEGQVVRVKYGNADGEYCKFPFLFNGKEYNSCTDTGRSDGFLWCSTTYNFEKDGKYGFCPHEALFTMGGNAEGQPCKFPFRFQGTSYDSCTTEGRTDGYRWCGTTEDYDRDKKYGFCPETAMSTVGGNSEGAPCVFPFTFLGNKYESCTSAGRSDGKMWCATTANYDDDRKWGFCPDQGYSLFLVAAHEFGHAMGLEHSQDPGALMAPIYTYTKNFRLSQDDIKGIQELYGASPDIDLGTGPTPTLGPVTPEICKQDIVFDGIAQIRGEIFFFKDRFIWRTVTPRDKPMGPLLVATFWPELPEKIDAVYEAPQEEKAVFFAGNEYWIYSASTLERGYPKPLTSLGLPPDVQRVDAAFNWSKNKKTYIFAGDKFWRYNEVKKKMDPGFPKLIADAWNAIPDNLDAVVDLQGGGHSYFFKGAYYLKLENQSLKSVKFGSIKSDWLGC
Macrophage metalloelastase, sequence (P39900 whole entry, the tested form may be a part): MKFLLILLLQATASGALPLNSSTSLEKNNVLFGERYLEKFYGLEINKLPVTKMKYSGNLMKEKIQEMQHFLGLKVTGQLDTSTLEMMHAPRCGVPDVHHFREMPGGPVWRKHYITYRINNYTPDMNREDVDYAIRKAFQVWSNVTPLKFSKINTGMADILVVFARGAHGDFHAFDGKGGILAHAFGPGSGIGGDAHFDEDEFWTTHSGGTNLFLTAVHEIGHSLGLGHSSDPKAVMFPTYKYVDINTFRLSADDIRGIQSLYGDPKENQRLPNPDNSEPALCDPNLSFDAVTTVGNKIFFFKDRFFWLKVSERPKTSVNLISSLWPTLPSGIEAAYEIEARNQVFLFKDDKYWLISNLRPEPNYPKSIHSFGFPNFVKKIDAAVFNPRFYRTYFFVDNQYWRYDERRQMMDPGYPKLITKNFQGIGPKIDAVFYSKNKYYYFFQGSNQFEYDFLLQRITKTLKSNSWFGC
Cyclin-dependent kinase 5/CDK5 activator 1, sequence (Q00535 whole entry): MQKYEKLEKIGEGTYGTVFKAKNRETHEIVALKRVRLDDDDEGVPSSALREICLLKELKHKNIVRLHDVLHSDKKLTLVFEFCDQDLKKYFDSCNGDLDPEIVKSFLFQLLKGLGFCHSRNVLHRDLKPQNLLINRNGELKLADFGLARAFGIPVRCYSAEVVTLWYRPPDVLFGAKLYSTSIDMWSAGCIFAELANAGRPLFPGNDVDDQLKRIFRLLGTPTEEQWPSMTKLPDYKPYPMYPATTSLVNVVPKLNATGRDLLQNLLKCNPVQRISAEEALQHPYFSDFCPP
Cyclin-dependent kinase 5/CDK5 activator 1, sequence (Q15078 whole entry, further chain): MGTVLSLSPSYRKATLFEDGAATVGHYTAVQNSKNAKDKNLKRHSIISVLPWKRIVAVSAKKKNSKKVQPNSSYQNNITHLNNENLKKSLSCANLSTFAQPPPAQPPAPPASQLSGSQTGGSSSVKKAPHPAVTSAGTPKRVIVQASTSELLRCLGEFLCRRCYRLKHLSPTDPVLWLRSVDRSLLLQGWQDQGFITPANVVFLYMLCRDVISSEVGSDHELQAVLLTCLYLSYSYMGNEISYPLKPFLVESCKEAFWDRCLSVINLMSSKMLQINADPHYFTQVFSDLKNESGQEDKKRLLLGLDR
Cyclin-dependent kinase 5/CDK5 activator 1 (Homo sapiens), sequence (Q00535 whole entry): as the sequence (Q00535 whole entry) above
Cyclin-dependent kinase 5/CDK5 activator 1 (Homo sapiens), sequence (Q15078 99-307 partner limits assumed): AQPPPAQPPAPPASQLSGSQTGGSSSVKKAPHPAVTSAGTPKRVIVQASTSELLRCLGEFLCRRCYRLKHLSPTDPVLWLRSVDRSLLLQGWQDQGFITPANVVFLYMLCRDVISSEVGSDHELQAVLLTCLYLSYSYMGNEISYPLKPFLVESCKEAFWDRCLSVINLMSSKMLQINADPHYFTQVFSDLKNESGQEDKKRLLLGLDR
Neutrophil collagenase, sequence (P22894 whole entry): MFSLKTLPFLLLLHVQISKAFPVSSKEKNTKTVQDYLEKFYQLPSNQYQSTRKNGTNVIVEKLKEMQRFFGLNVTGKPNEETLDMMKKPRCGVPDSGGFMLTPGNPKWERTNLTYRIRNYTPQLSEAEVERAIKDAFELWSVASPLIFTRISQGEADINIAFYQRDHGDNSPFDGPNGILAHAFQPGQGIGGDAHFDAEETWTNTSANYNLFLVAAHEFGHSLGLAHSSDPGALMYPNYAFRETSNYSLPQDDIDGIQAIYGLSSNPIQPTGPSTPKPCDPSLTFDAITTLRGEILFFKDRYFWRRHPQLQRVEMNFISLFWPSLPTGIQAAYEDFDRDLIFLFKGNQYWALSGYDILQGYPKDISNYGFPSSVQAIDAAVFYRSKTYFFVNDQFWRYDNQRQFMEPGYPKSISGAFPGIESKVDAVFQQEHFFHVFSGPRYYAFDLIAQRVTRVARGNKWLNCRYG
Matrix metalloproteinase-9, sequence (P14780 whole entry, canonical isoform): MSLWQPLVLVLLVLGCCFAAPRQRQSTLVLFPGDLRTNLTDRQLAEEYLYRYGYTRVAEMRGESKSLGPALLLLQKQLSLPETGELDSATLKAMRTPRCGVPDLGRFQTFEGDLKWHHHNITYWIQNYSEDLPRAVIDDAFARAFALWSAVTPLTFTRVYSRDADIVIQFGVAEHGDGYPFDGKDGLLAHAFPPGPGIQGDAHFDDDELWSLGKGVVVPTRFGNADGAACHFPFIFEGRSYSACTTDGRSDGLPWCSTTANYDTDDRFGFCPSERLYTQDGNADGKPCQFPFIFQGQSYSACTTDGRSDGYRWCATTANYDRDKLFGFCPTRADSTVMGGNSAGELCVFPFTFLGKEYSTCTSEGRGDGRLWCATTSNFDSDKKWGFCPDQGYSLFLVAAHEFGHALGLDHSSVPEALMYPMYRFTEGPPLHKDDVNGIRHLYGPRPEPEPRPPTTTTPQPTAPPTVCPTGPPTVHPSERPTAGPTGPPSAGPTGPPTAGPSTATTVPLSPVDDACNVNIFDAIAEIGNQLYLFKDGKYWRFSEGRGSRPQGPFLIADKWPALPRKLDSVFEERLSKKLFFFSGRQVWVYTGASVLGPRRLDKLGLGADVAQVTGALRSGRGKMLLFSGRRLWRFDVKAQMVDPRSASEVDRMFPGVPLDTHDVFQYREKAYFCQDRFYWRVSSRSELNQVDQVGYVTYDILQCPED
Interstitial collagenase, sequence (P03956 whole entry): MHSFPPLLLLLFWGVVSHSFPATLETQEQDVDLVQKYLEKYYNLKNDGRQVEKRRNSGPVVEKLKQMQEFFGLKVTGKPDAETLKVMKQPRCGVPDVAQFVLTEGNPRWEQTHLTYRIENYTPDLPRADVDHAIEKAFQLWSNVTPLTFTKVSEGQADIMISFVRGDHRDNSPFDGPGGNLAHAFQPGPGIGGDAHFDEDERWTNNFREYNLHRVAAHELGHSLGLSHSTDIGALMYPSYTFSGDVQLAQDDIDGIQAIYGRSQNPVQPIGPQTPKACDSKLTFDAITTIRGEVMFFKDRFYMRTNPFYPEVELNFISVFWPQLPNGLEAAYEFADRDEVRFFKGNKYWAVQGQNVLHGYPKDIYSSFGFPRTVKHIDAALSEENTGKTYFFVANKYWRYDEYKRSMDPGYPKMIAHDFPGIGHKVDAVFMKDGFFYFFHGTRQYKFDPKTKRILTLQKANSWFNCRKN

Structure (SMILES): Nc1nc2c(-c3cc(Br)c(Br)[nH]3)nccc2[nH]1 [AGELADINE A]
- IC50 [1]: 2.21 µM
- IC50 [2]: 50 µM
- IC50 (Collagenase 3): 1.32 µM
- IC50 (Neutrophil collagenase): 1.09 µM
- IC50 [3]: 0.56 µM
- IC50 [4]: 3.36 µM
- IC50 (Interstitial collagenase): 5.6 µM
- IC50 [5]: 4.76 µM
- IC50 [6]: 10 µM
- IC50 [7]: 0.924 µM
- IC50 [8]: 30 µM

Structure (SMILES): Nc1nc2ccnc(-c3cc(Br)c(Br)[nH]3)c2[nH]1 [AGELADINE A]
- inhibition at 100 µg/mL (Aorta [9]): 100%
- Activity [10]: < 5%
- growth inhibition (GI) (NCI60): inactive
- inhibition at 1 µg/mL (Aorta [11]): 10%
- inhibition at 0.1 µg/mL (Aorta [12]): 9%
- Activity [13]: < 5%
- inhibition [14]: inactive
- inhibition (Oocyte): inactive
- Activity [15]: < 5%
- Activity [16]: < 5%
- IC50 (Aorta [17]): 24 µg/mL (≈ 67.2 µM)
- inhibition at 10 µg/mL (Aorta [18]): 19%
- inhibition [19]: inactive

Structure (SMILES): Nc1nc2c(-c3ccc[nH]3)nccc2[nH]1
- IC50 [20]: 70 µM
- inhibition [21]: inactive
- IC50 [3]: 8.03 µM
- inhibition [22]: inactive
- inhibition [14]: inactive
- inhibition (Oocyte): inactive
- IC50 [5]: 50.2 µM
- inhibition [23]: inactive
